Source: ChEMBL document CHEMBL1629583, “Establishment of in vitro susceptibility testing methodologies and comparative activities of piperacillin in combination with the penem {beta}-lactamase inhibitor BLI-489” (2009)
Converted amounts (≈) assume the structure as drawn.

How the values were obtained:
Format in all cases: functional
[1] = system: Clostridium perfringens; assay: Antimicrobial activity against Clostridium perfringens clinical isolate after 18 to 22 hrs by broth microdilution method in presence of beta-lactamase inhibitor Tazobactam
[2] = system: Klebsiella pneumoniae; assay: Antimicrobial activity against class A extended spectrum beta-lactamase- producing Klebsiella pneumoniae clinical isolate after 18 to 22 hrs by broth microdilution method in presence of beta-lactamase inhibitor BLI-489
Outline: (§1)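 Piperacillin serially diluted with BLI-489 held at a constant 4 μg/ml, by CLSI broth microdilution in Mueller-Hinton II broth. Inoculum was 10^5 CFU/ml. Plates were incubated 18 to 22 h at 35°C in ambient air. MIC was the lowest concentration completely inhibiting growth seen by the unaided eye.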

[3] = system: Providencia stuartii; assay: Antimicrobial activity against Providencia stuartii clinical isolate after 18 to 22 hrs by broth microdilution method in presence of beta-lactamase inhibitor BLI-489
Outline: (§2)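 CLSI broth microdilution in Mueller-Hinton II broth. Serial dilutions of piperacillin were tested with BLI-489 held at a constant 4 μg/ml. Inoculum was 10^5 CFU/ml. Plates were incubated 18 to 22 h at 35°C in ambient air. MIC was the lowest concentration giving complete growth inhibition by unaided eye.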

[4] = system: Peptostreptococcus anaerobius; assay: Antimicrobial activity against Peptostreptococcus anaerobius clinical isolate after 18 to 22 hrs by broth microdilution method in presence of beta-lactamase inhibitor Tazobactam
[5] = system: Bacteroides uniformis; assay: Antimicrobial activity against Bacteroides uniformis clinical isolate after 18 to 22 hrs by broth microdilution method in presence of beta-lactamase inhibitor Tazobactam
[6] = system: Acinetobacter junii; assay: Antimicrobial activity against Acinetobacter junii clinical isolate after 18 to 22 hrs by broth microdilution method in presence of beta-lactamase inhibitor BLI-489
Outline: (§3)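 CLSI broth microdilution in Mueller-Hinton II broth. Piperacillin serial dilutions were combined with BLI-489 held constant at 4 μg/ml. Inoculum was 10^5 CFU/ml. Plates were incubated 18 to 22 h at 35°C in ambient air. MIC was the lowest concentration completely inhibiting growth seen by the unaided eye. Piperacillin-tazobactam interpretive criteria were applied.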

[7] = system: Serratia marcescens; assay: Antimicrobial activity against Serratia marcescens clinical isolate after 18 to 22 hrs by broth microdilution method in presence of beta-lactamase inhibitor Tazobactam
Outline: (§4)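 Piperacillin-tazobactam was tested by CLSI broth microdilution in Mueller-Hinton II broth against clinical isolates. Inoculum was 10^5 CFU/ml, with 18 to 22 h incubation at 35°C in ambient air. MIC was read as the lowest concentration completely inhibiting visible growth.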

[8] = system: Staphylococcus epidermidis; assay: Antimicrobial activity against methicillin-susceptible Staphylococcus epidermidis clinical isolate after 18 to 22 hrs by broth microdilution method in presence of beta-lactamase inhibitor BLI-489; outline: as §1
[9] = system: Klebsiella oxytoca; assay: Antimicrobial activity against Klebsiella oxytoca clinical isolate after 18 to 22 hrs by broth microdilution method in presence of beta-lactamase inhibitor BLI-489; outline: as §2
[10] = system: Klebsiella oxytoca; assay: Antimicrobial activity against Klebsiella oxytoca clinical isolate after 18 to 22 hrs by broth microdilution method in presence of beta-lactamase inhibitor Tazobactam; outline: as §4
[11] = system: Acinetobacter calcoaceticus; assay: Antimicrobial activity against Acinetobacter calcoaceticus clinical isolate after 18 to 22 hrs by broth microdilution method in presence of beta-lactamase inhibitor BLI-489; outline: as §3
[12] = system: Staphylococcus aureus; assay: Antimicrobial activity against methicillin-resistant Staphylococcus aureus clinical isolate after 18 to 22 hrs by broth microdilution method in presence of beta-lactamase inhibitor BLI-489
Outline: (§5)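 CLSI broth microdilution in Mueller-Hinton II broth. Antibiotic in serial dilution with the β-lactamase inhibitor held at a constant 4 μg/ml. Inoculum 10^5 CFU/ml. Incubated 18 to 22 h at 35°C in ambient air.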

[13] = system: Staphylococcus epidermidis; assay: Antimicrobial activity against methicillin-resistant Staphylococcus epidermidis clinical isolate after 18 to 22 hrs by broth microdilution method in presence of beta-lactamase inhibitor Tazobactam; outline: as §5
[14] = system: Bacteroides thetaiotaomicron; assay: Antimicrobial activity against Bacteroides thetaiotaomicron clinical isolate after 18 to 22 hrs by broth microdilution method
[15] = system: Stenotrophomonas maltophilia; assay: Antimicrobial activity against Stenotrophomonas maltophilia clinical isolate after 18 to 22 hrs by broth microdilution method in presence of beta-lactamase inhibitor Tazobactam; outline: as §4
[16] = system: Escherichia coli; assay: Antimicrobial activity against AmpC beta-lactamase-producing Escherichia coli clinical isolate after 18 to 22 hrs by broth microdilution method in presence of beta-lactamase inhibitor Tazobactam
Outline: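 Piperacillin-tazobactam was tested on recent clinical isolates by CLSI broth microdilution in Mueller-Hinton II broth, with tazobactam at constant 4 μg/ml. Wells held 10^5 CFU/ml and were incubated 18 to 22 h at 35°C in ambient air. MIC was the lowest concentration with no growth visible to the unaided eye.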

[17] = system: Escherichia coli; assay: Antimicrobial activity against class A extended spectrum beta-lactamase- and class D OXA- producing Escherichia coli clinical isolate after 18 to 22 hrs by broth microdilution method in presence of beta-lactamase inhibitor Tazobactam
[18] = system: Klebsiella pneumoniae; assay: Antimicrobial activity against Klebsiella pneumoniae clinical isolate after 18 to 22 hrs by broth microdilution method in presence of beta-lactamase inhibitor Tazobactam; outline: as §4
[19] = system: Enterococcus avium; assay: Antimicrobial activity against Enterococcus avium clinical isolate after 18 to 22 hrs by broth microdilution method in presence of beta-lactamase inhibitor BLI-489; outline: as §3
[20] = system: Enterococcus faecalis; assay: Antimicrobial activity against Enterococcus faecalis clinical isolate after 18 to 22 hrs by broth microdilution method in presence of beta-lactamase inhibitor Tazobactam; outline: as §5
[21] = system: Escherichia coli; assay: Antimicrobial activity against AmpC beta-lactamase-producing Escherichia coli clinical isolate after 18 to 22 hrs by broth microdilution method in presence of beta-lactamase inhibitor BLI-489; outline: as §3
[22] = system: Peptostreptococcus anaerobius; assay: Antimicrobial activity against Peptostreptococcus anaerobius clinical isolate after 18 to 22 hrs by broth microdilution method
[23] = system: Staphylococcus aureus; assay: Antimicrobial activity against methicillin-resistant Staphylococcus aureus clinical isolate after 18 to 22 hrs by broth microdilution method in presence of beta-lactamase inhibitor Tazobactam; outline: as §5
[24] = system: Clostridium perfringens; assay: Antimicrobial activity against Clostridium perfringens clinical isolate after 18 to 22 hrs by broth microdilution method in presence of beta-lactamase inhibitor BLI-489

SMILES: CCN1CCN(C(=O)N[C@@H](C(=O)N[C@@H]2C(=O)N3[C@@H]2SC(C)(C)[C@@H]3C(=O)O)c2ccccc2)C(=O)C1=O [PIPERACILLIN]
- MIC [1]: ≤ 0.015 µg/mL
- MIC50 [1]: ≤ 0.015 µg/mL
- MIC90 [1]: 0.03 µg/mL
- MIC50 [2]: 16 µg/mL
- MIC90 [2]: 32 µg/mL
- MIC50 [3]: 1 µg/mL
- MIC90 [3]: 8 µg/mL
- MIC [4]: ≤ 0.015 µg/mL
- MIC50 [4]: ≤ 0.015 µg/mL
- MIC90 [4]: ≤ 0.015 µg/mL
- MIC50 [5]: 0.5 µg/mL
- MIC90 [5]: 4 µg/mL
- MIC50 [6]: 4 µg/mL
- MIC90 [6]: 16 µg/mL
- MIC50 [7]: 2 µg/mL
- MIC90 [7]: 64 µg/mL
- MIC [8]: ≤ 0.004 µg/mL
- MIC50 [8]: ≤ 0.004 µg/mL
- MIC90 [8]: ≤ 0.004 µg/mL
- MIC50 [9]: 2 µg/mL
- MIC90 [9]: 8 µg/mL
- MIC50 [10]: 2 µg/mL
- MIC90 [10]: 8 µg/mL
- MIC50 [11]: > 128 µg/mL
- MIC90 [11]: > 128 µg/mL
- MIC50 [12]: 32 µg/mL
- MIC50 [13]: 1 µg/mL
- MIC90 [13]: 8 µg/mL
- MIC50 [14]: 32 µg/mL (≈ 61.8 µM)
- MIC90 [14]: > 128 µg/mL
- MIC [15]: > 128 µg/mL
- MIC50 [15]: > 128 µg/mL
- MIC90 [15]: > 128 µg/mL
- MIC50 [16]: 4 µg/mL
- MIC90 [16]: 8 µg/mL
- MIC50 [17]: 1 µg/mL
- MIC90 [17]: 2 µg/mL
- MIC50 [18]: 2 µg/mL
- MIC90 [18]: 16 µg/mL
- MIC50 [19]: 8 µg/mL
- MIC90 [19]: 32 µg/mL
- MIC [20]: 2 µg/mL
- MIC50 [20]: 2 µg/mL
- MIC90 [20]: 4 µg/mL
- MIC50 [21]: 2 µg/mL
- MIC90 [21]: 16 µg/mL
- MIC50 [22]: 0.06 µg/mL (≈ 0.116 µM)
- MIC90 [22]: 0.06 µg/mL (≈ 0.116 µM)
- MIC50 [23]: 64 µg/mL
- MIC [24]: ≤ 0.015 µg/mL
- MIC50 [24]: ≤ 0.015 µg/mL
- MIC90 [24]: ≤ 0.015 µg/mL
